ASAP1 inh: blocks human ASAP1-stimulated Arf1 GTP hydrolysis; Q9ULH1; 0.19% of 360,000 active; GDP FP detection; inhibition, % at 16.5 µM; in the data active = inhibition above about 25%
Rtt109 Vps75: inhibitors of Candida albicans Rtt109/Vps75 histone acetyltransferase; Q5AAJ8; purified Rtt109/Vps75, ThioGlo CoA-SH fluorescence, 4 h; inhibition, % at 34.9 µM; 0.16% of 330,000 active; AID 540336;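 active = inhibition of at least 50% in every replicate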
Target sequence (Q5AAJ8 whole entry, looked up): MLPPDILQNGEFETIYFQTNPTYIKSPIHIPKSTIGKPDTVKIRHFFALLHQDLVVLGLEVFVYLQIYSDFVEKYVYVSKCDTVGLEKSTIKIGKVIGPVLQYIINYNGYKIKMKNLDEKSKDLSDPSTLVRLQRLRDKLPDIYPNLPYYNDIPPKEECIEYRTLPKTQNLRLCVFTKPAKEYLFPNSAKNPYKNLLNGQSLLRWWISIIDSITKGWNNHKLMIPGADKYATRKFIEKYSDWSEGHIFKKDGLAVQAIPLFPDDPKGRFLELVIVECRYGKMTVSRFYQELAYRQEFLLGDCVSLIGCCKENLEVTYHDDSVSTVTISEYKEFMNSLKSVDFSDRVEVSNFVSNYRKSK
Efflux pump inh: antifungal efflux pump inhibition, Nile Red retention; S. cerevisiae Candida pump triplex; inhibition, % at 10 µM; 0.44% of 330,000 active;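 active = plate passing quality check with inhibition over a set limit, or well fluorescence over plate mean plus 4 SD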;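 note: Nile Red retained in pooled yeast measured as flow cytometry median fluorescence; higher means more Nile Red kept so more efflux inhibition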
FGF22 binding: FGF22 (human) thermal shift binding; Q9HCT0; recombinant FGF22 thermal shift, SYPRO orange fluorescence; percent of sucrose octasulfate shift, DMSO zero; activity (Tm shift, normalised), % at 9.99 µM; 1.5% of 340,000 active; AID 651658;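 active = mean Tm shift, scaled 0 neutral to 100 positive control, at about 1.3% or above, every replicate too, limit read from the data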
ARFGAP1 inhibitor: inhibitors of rat ARFGAP1; Q62848; Arfgap1-stimulated ARF1 GTP hydrolysis, GDP FP detection; inhibition, % at 16.5 µM; 0.26% of 360,000 active; AID 651572;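 active = inhibition above a per-plate limit, mean inhibition of low control wells plus 3 SD, cut at about 25% in these data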
Target sequence (Q62848 1-136 limits assumed): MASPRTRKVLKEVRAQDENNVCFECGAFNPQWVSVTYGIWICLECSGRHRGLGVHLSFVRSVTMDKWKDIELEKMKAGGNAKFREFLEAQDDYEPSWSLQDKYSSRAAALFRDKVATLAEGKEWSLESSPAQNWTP
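System: truncated rat Arfgap1 GAP domain / Benchmarks: high control wells lacking Arfgap1, low control full reaction with DMSO / Times: compound-enzyme preincubation 20 min, reaction 120 min, detection 60 min, 25 °C / Repeats: one replicate per compound / Also added: human ARF1(Δ1-17)-GTP substrate / Measured by: Tracer-displacement fluorescence polarization with EDTA stop, 620/688 nm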
Numbers stand for hits; – = inactive; · = no result given; ! = not active in a repeat. A selection: hits, their analogues and other compounds. The true share with any hit is near 1.9%.

SMILES	ASAP1 inh	Rtt109 Vps75	Efflux pump inh	FGF22 binding	ARFGAP1 inhibitor
O=C(NCc1ccccc1)NCc1cccs1	–	–	–	43	–
Cc1cc(C)c(C)c(S(=O)(=O)N2CCC(C(=O)N3CCN(c4ccc(F)cc4)CC3)CC2)c1C	–	–	·	–	–
C[C@H](CO)N1C[C@H](C)[C@H](CN(C)S(C)(=O)=O)OCCCC[C@H](C)Oc2ccc(NC(=O)Nc3cccc4ccccc34)cc2C1=O	·	·	·	–	·
Cc1noc(C)c1S(=O)(=O)Nc1ccc2c(c1)C(=O)N([C@H](C)CO)C[C@H](C)[C@H](CN(C)Cc1ccc(C(=O)O)cc1)OCCCC[C@@H](C)O2	·	·	·	1.4	·
COc1ccc(-c2nc(CN3CCN(C(=O)c4ccco4)CC3)c(C)o2)c(OC)c1C	–	–	–	–	–
CCOC(=O)C1CCN(c2ccc([N+](=O)[O-])c(C(C)=O)c2)CC1	–	115	–	–	–
Oc1c(N=NC(=S)Nc2ccccc2F)c2ccccc2n1Cc1ccccc1Cl	–	–	–	–	–
CC(=O)Nc1cccc(NC(=O)CCCC2CCCCC2)c1	–	–	–	–	–
COc1cc(C(=O)NCCC(C)C)ccc1OCc1ccc(Cl)cc1Cl	–	–	–	·	–
CCCN1C(=O)/C(=C/c2c(NCCCOC(C)C)nc3c(C)cccn3c2=O)SC1=S	·	–	–	·	·
Cc1ccc(NC(=O)CN(C)C(=O)c2ccc(-n3cncn3)c([N+](=O)[O-])c2)cc1	–	–	–	–	–
COc1ccc([N+](=O)[O-])cc1NC(=O)c1ccc(N2C(=O)CCC2=O)cc1	–	–	–	–	–
CC(C)CCNC(=O)COC(=O)/C=C/c1ccc2ccccc2n1	–	–	–	–	–
NC(CO)C(=O)NNCc1ccc(O)c(O)c1O (configuration not stated)	–	79!	–	–	–
Cc1occc1C(=O)NCc1ccc2c(c1)OCO2	–	–	–	·	–
CN(Cc1ccco1)C(=O)C1CCC(=O)N(CCc2cccc(F)c2)C1 (configuration not stated)	–	–	–	–	–
Cc1nc2ccc(S(=O)(=O)N(C)CC(=O)Nc3ccccc3F)cc2s1	–	–	–	43.8	–
OCCNc1nc(Nc2ccc(Br)cc2)nc2ccccc12	25.7	·	–	–	–
C[C@@H]1CCCCO[C@H](CN(C)C(=O)c2ccncc2)[C@@H](C)CN([C@@H](C)CO)C(=O)c2cc(NS(C)(=O)=O)ccc2O1	·	·	·	–	·
COc1ccc2[nH]c(=O)c(CN(CC3CCCO3)C(=S)Nc3ccccc3)cc2c1 (configuration not stated)	–	–	–	44	–
O=c1oc(-c2ccccc2NS(=O)(=O)c2ccc3ccccc3c2)nc2ccccc12	–	–	–	·	–
CCCc1nn2c(-c3ccccc3)nnc2o1	–	·	·	43.1	–
O=S(=O)(c1ccccc1)c1nc(-c2ccccc2)oc1N1CCOCC1	–	–	–	43.2	–
CC1Oc2ccccc2N(CC(=O)c2ccccc2)C1=O (configuration not stated)	·	–	–	–	·
CCOC(=O)c1c(NC(=O)CC2SC(N)=NC2=O)sc(C)c1C (configuration not stated)	–	·	–	43.3	–
SMILES	ASAP1 inh	Rtt109 Vps75	Efflux pump inh	FGF22 binding	ARFGAP1 inhibitor
COc1ccc(S(=O)(=O)N(C)C)cc1NC(=O)CSc1nc(N)cc(N)n1	–	–	–	–	–
COc1ccc2ccccc2c1/C=N/NC(=O)c1nnn(-c2nonc2N)c1C(C)C	–	–	–	–	–
CCOC(=O)C1=C(C)NC(=O)NC1c1ccc(OCC(=O)Nc2ccccc2)c(OC)c1 (configuration not stated)	–	–	–	–	–
Clc1ccccc1CNCc1ccncc1	–	–	–	43	–
CCNC(=O)N1CCN(c2ccc(N3CCN(Cc4ccccc4)[C@@H](C)C3)c(C)c2)[C@@H](C)C1	–	·	·	–	–
Cc1cc(C(=O)N/N=C/c2ccc[nH]2)n[nH]1	–	·	–	43	–
COc1ccc(NC(=O)N(C)C[C@@H]2Oc3cc(-c4ccncc4)ccc3S(=O)(=O)N([C@@H](C)CO)C[C@@H]2C)cc1	·	·	·	–	·
CCC(c1nnnn1-c1ccc2c(c1)OCCO2)N1CCN(c2ncccn2)CC1 (configuration not stated)	–	·	·	–	–
O=C(Nc1ccc(O)c(C(=O)O)c1)c1cccc(NC(=O)c2ccco2)c1	–	–	–	–	–
COc1cccc(Oc2ccc(N/C=C/C(=O)C(C)(C)C)cc2)c1	–	–	–	44	–
c1ccc(Nc2nc(Nc3ccccc3)nc(N3CCNCC3)n2)cc1	–	–	–	–	–
CC(C)N1C(=O)CCN(C=O)c2ccccc21	–	–	–	43	–
C=C(C)CNC(=O)CCc1nnc(Cc2cccc(C(F)(F)F)c2)o1	–	·	–	43	–
O=c1c(-c2ccc(Cl)cc2)c[nH]n1-c1ccccc1	–	–	–	–	–
O=C(Cn1c2ccccc2c2nc3n(c(=O)c21)CCS3)Nc1ccccc1	–	–	–	–	–
COc1ccc(S(=O)(=O)Nc2ccc3c(c2)C(=O)N([C@H](C)CO)C[C@@H](C)[C@H](CN(C)S(=O)(=O)c2ccc(Cl)cc2)OCCCC[C@H](C)O3)cc1	·	·	·	22.7	·
O=C(NC(NC(=S)Nc1ccccc1Cl)C(Cl)(Cl)Cl)c1cccc(Cl)c1 (configuration not stated)	–	–	–	·	–
O=C(c1c[nH]c2ccccc12)N1CCN(Cc2ccccc2)CC1	–	–	–	43	–
COCC(=O)N1CCCCN2[C@H](CO)[C@H](c3ccc(-c4ccc(C)cc4)cc3)[C@@H]2C1	·	·	·	–	·
Cc1ccc(S(=O)(=O)Nc2ccc3c(c2)C(=O)N([C@H](C)CO)C[C@@H](C)[C@@H](CN(C)S(=O)(=O)c2ccc(Cl)cc2)OCCCC[C@@H](C)O3)cc1	·	·	·	25.0	·
Cc1cccc(CNC(=O)c2sc(=O)n(Cc3c(C)cccc3C)c2C)c1	–	·	·	–	–
O=C(Nc1cccc(F)c1)c1ccc2c(c1)OCO2	–	–	–	·	–
Nc1cccc(-c2cn3cccnc3n2)c1	–	–	–	43	–
C=C(C)CN(CC)C(=O)CC1C(=O)NCCN1Cc1c(F)cccc1Cl (configuration not stated)	–	·	–	43.1	–
CC(C)CNC(C)C(=O)Nc1ccc(S(N)(=O)=O)cc1 (configuration not stated)	–	–	–	43	–
Cc1c(Cl)cccc1NC(=S)N=Nc1c(O)n(CN2CCOCC2)c2ccccc12	·	–	29.3	·	·
Cc1cc(=O)oc2cc(OC(=O)c3cncc(Br)c3)ccc12	–	–	–	43.9	–
COCCN(C(=O)C(C)C)c1nnc(-c2cccc(C)c2)s1	–	–	–	·	–
COCC(=O)N1CC[C@@H]2[C@H](CO)Nc3ccc(-c4cccc(C#N)c4)cc3[C@@H]21	·	·	·	–	·
COc1ccccc1C(=O)NC(=O)Nc1nc(-c2ccccc2)cc(C(F)(F)F)n1	–	–	–	–	–
